# Activity calls are given as the source filed them. The rule behind the calls is not given here. Where a SMILES comes first, the peptide text is derived from it. [ ]: non-standard residue; d: D form.
# Legend:
# [1] = In vitro Natural Killer cell activity (Activation of murine splenocyte NK cells by its ability to lyze YAC-1 target cells in chromium release assay) relative to interleukin 2; Range 0-20%; format: functional, Mus musculus
# In short: (§1)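 Spleens from female C57BL/6 (H-2b) mice, 6–8 weeks old, homogenized in RPMI 1640 with 10% FCS and 2 mM L-glutamine. Mononuclear cells isolated on a Lympholyte M gradient (800g, 20 min), washed in PBS, viability checked by trypan blue. 5×10^5 splenocytes with compound incubated 4 h with 5×10^3 51Cr-labelled YAC-1 cells; % specific lysis from released chromium. Compounds tested at 10^-4–10^-12 M. Peak activity scored relative to IL 2 (100%) in 20% bands. Actives run 2–5 times, inactives once.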
# [2] = system: Mus musculus; assay: Antimetastatic effect in lungs of C57BL/6 mice injected iv on day 0 with 250000 B16 melanoma cells and a dose of 50 mg/kg of compound in exp 2; format: functional, Lung
# In short: (§2)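 Female C57BL/6 mice, 6–8 weeks old, given 2.5×10^5 B16F10 melanoma cells iv on day 0. Sacrifice on day 24; lungs fixed and surface tumour colonies counted. Mean ± SEM; n = 8 in exp 1, n = 4 in exp 2.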
# [3] = species: Homo sapiens; assay: Iin vitro NK cell cytolytic activity (K 562 target) using human PBML; Range 81-100%; format: functional
# In short: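 PBML isolated from heparinized human blood by Ficoll-Hypaque density gradient centrifugation. For the NK assay (K562 targets), activity is scored relative to an IL 2 control.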
# [4] = species: Mus musculus; assay: The compound was tested in vitro for phagocytotic activity against murine whole blood; No effect; format: functional
# [5] = species: Mus musculus; assay: The compound was tested in vitro for mixed lymphocyte reaction against murine splenocytes; No effect; format: functional
# [6] = system: Mus musculus; assay: Antimetastatic effect in lungs of C57BL/6 mice injected iv on day 0 with 250000 B16 melanoma cells and a dose of 0 mg/kg of compound in exp 2; format: functional, Lung; in short: as §2
# [7] = species: Homo sapiens; assay: The compound was tested in vitro for phagocytotic activity against human PBML; No effect; format: functional
# [8] = species: Mus musculus; assay: The compound was tested in vitro for respiratory burst against murine whole blood; No effect; format: functional
# [9] = species: Mus musculus; assay: The compound was tested in vitro for B cell proliferation (PWM, LPS) against murine splenocytes; No effect; format: functional
# [10] = In vitro Natural Killer cell activity (Activation of murine splenocyte NK cells by its ability to lyze YAC-1 target cells in chromium release assay) relative to interleukin 2 at 10E-4 to […] conc; Range 101-120%; format: functional, Mus musculus; in short: as §1
# [11] = system: Mus musculus; assay: Antimetastatic effect in lungs of C57BL/6 mice injected iv on day 0 with 250000 B16 melanoma cells and a dose of 25 mg/kg of compound in exp 1; format: functional, Lung; in short: as §2
# [12] = species: Mus musculus; assay: In vitro for cytotoxic T lymphocyte activity against murine splenocytes; Range 21-40% of IL 2; format: functional
# [13] = system: Mus musculus; assay: Antimetastatic effect in lungs of C57BL/6 mice injected iv on day 0 with 250000 B16 melanoma cells and a dose of 25 mg/kg of compound in exp 2; format: functional, Lung; in short: as §2
# [14] = species: Homo sapiens; assay: The compound was tested in vitro for respiratory burst against human PBML; No effect; format: functional
# [15] = species: Mus musculus; assay: The compound was tested in vitro for T cell proliferation (PHA, ConA) against murine splenocytes; No effect; format: functional
# [16] = species: Mus musculus; assay: Peak or the range of peak activity relative to positive IL 2 control; Range 10e-12-10e-7; format: functional; in short: as §1
# [17] = system: Mus musculus; assay: Antimetastatic effect in lungs of C57BL/6 mice injected iv on day 0 with 250000 B16 melanoma cells and a dose of 0 mg/kg of compound in exp 1; format: functional, Lung; in short: as §2
# [18] = In vitro Natural Killer cell activity (Activation of murine splenocyte NK cells by its ability to lyze YAC-1 target cells in chromium release assay) relative to interleukin 2 at 10E-4 to 10E-12 M conc; Range 41-60%; format: functional, Mus musculus; in short: as §1
# [19] = species: Mus musculus; assay: Peak or the range of peak activity relative to positive IL 2 control; Range 10e-12-10e-4; format: functional; in short: as §1
# [20] = In vitro Natural Killer cell activity (Activation of murine splenocyte NK cells by its ability to lyze YAC-1 target cells in chromium release assay) relative to interleukin 2 at 10E-4 to 10E-12 M conc.; format: functional, Mus musculus; in short: as §1
# [21] = In vitro Natural Killer cell activity (Activation of murine splenocyte NK cells by its ability to lyze YAC-1 target cells in chromium release assay) relative to interleukin 2 at 10E-4 to 10E-8 M conc; Range 21-40%; format: functional, Mus musculus; in short: as §1
# [22] = species: Mus musculus; assay: Peak or the range of peak activity relative to positive IL 2 control; Range 10e-12-10e-5; format: functional; in short: as §1
# [23] = In vitro Natural Killer cell activity (Activation of murine splenocyte NK cells by its ability to lyze YAC-1 target cells in chromium release assay) relative to interleukin 2 at 10E-4 to 10E-12 M conc; Range 61-80%; format: functional, Mus musculus; in short: as §1
# [24] = In vitro Natural Killer cell activity (Activation of murine splenocyte NK cells by its ability to lyze YAC-1 target cells in chromium release assay) relative to interleukin 2 at 10E-4 to 10E-12 M conc; Range 21-40%; format: functional, Mus musculus; in short: as §1
# [25] = species: Mus musculus; assay: Peak or the range of peak activity relative to positive IL 2 control; Range 10e-12-10e-6; format: functional; in short: as §1
# [26] = In vitro Natural Killer cell activity (Activation of murine splenocyte NK cells by its ability to lyze YAC-1 target cells in chromium release assay) relative to interleukin 2 at 10E-4 to 10E-12 M conc; Range […]; format: functional, Mus musculus; in short: as §1
# [27] = In vitro Natural Killer cell activity (Activation of murine splenocyte NK cells by its ability to lyze YAC-1 target cells in chromium release assay) relative to interleukin 2 at 10E-4 to 10E-10 M conc; Range 41-60%; format: functional, Mus musculus; in short: as §1
# [28] = species: Mus musculus; assay: Peak or the range of peak activity relative to positive IL 2 control; Range 10e-8-10e-4; format: functional; in short: as §1
# [29] = In vitro Natural Killer cell activity (Activation of murine splenocyte NK cells by its ability to lyze YAC-1 target cells in chromium release assay) relative to interleukin 2 at 10E-6 to 10E-12 M conc; Range 21-40%; format: functional, Mus musculus; in short: as §1
# [30] = In vitro Natural Killer cell activity (Activation of murine splenocyte NK cells by its ability to lyze YAC-1 target cells in chromium release assay) relative to interleukin 2 at 10e-4; Range 101-120%
# [31] = In vitro Natural Killer cell activity (Activation of murine splenocyte NK cells by its ability to lyze YAC-1 target cells in chromium release assay) relative to interleukin 2 at 10E-8 to 10E-12 M conc; Range 41-60%; format: functional, Mus musculus; in short: as §1
# [32] = In vitro Natural Killer cell activity (Activation of murine splenocyte NK cells by its ability to lyze YAC-1 target cells in chromium release assay) relative to interleukin 2 at 10E-4 to 10E-12 M conc; Range 81-100%; format: functional, Mus musculus; in short: as §1
structure (smiles),measurement,setting,value
CC1OC(OCCCCCCNC(=O)[C@H](CCC(N)=O)NC(=O)CCN)C(O)C(O)C1O (stereo partly specified),Stimulation,[1],0%
CC1OC(OCCCCCCNC(=O)[C@H](CCC(N)=O)NC(=O)[C@@H](C)N)C(O)C(O)C1O (stereo partly specified),No. of lung colonies,[2],60
same,Activity,[3],81%
same,Activity,[4],inactive
same,Activity,[5],inactive
same,No. of lung colonies,[6],101
same,Activity,[7],inactive
same,Activity,[8],inactive
same,Activity,[9],inactive
same,Stimulation,[10],101%
same,No. of lung colonies,[11],109
same,Activity,[12],21%
same,No. of lung colonies,[13],86
same,Activity,[14],inactive
same,Activity,[15],inactive
same,Concentration,[16],10 pM
same,No. of lung colonies,[17],142
C[C@H](N)C(=O)N[C@@H](CCC(N)=O)C(=O)NCCCCCCO,Stimulation,[18],41%
CC1OC(OCCCCCCNC(=O)[C@H](CCC(N)=O)NC(=O)[C@H](N)C(C)C)C(O)C(O)C1O (stereo partly specified),Stimulation,[18],41%
same,Concentration,[19],10 pM
CC(=O)N[C@@H](CCC(N)=O)C(=O)NCCCCCCOC1OC(C)C(O)C(O)C1O (stereo partly specified),Stimulation,[20],0%
CC1OC(OCCCCCCCCCCCCNC(=O)[C@H](CCC(N)=O)NC(=O)[C@@H](C)N)C(O)C(O)C1O (stereo partly specified),Stimulation,[21],21%
O=C1CC[C@@H](C(=O)NCCCCCCO)N1,Concentration,[22],10 pM
same,Stimulation,[23],61%
CC1OC(OCCCCCCNC(=O)[C@@H]2CCCN2C(=O)[C@H](C)N)C(O)C(O)C1O (stereo partly specified),Stimulation,[20],0%
CC1OC(OCCCCCCNC(=O)[C@H](CCCCNC(=O)[C@H](CCC(N)=O)NC(=O)[C@@H](C)N)NC(=O)[C@H](CCC(N)=O)NC(=O)[C@@H](C)N)C(O)C(O)C1O (stereo partly specified),Stimulation,[24],21%
CC1OC(OCCCCCCn2cnc3c(N(C)C)ncnc32)C(O)C(O)C1O (stereo unspecified),Concentration,[25],10 pM
same,Stimulation,[26],81%
NC(=O)CC[C@H](N)C(=O)NCCCCCCO,Stimulation,[1],0%
C=CCn1c(=O)n([C@@H]2O[C@H](CO)[C@@H](O)[C@H]2O)c2nc(N)[nH]c(=O)c21 [LOXORIBINE],Stimulation,[20],0%
CC1OC(OCCCCCCNC(=O)[C@@H]2CCC(=O)N2)C(O)C(O)C1O (stereo partly specified),Stimulation,[20],0%
CC[C@@H](C)[C@H](N)C(=O)N1CCC[C@H]1C(=O)NCCCCCCOC1OC(C)C(O)C(O)C1O (stereo partly specified),Stimulation,[20],0%
C[C@@H](N)C(=O)N[C@@H](CCC(N)=O)C(=O)NCCCCCCCCCCCCO,Stimulation,[27],41%
CC1OC(OCCCCCCNC(=O)[C@@H](N)CCC(N)=O)C(O)C(O)C1O (stereo partly specified),Stimulation,[24],21%
same,Concentration,[28],100 nM
CC1OC(OCCCCCCNC(=O)CC[C@H](NC(=O)[C@H](CCC(N)=O)NC(=O)[C@@H](C)N)C(=O)NCCCCCCOC2OC(C)C(O)C(O)C2O)C(O)C(O)C1O (stereo partly specified),Stimulation,[1],0%
C[C@@H](N)C(=O)N[C@@H](CCC(N)=O)C(=O)O (H-[dA]-Gln-OH),Stimulation,[1],0%
CC[C@H](C)[C@H](N)C(=O)N1CCC[C@H]1C(=O)NCCCCCCO,Stimulation,[29],21%
CC1OC(OCCCCCCNC(=O)[C@H](CCC(=O)O)NC(=O)[C@@H](C)N)C(O)C(O)C1O (stereo partly specified),Stimulation,[18],41%
same,Concentration,[19],10 pM
C[C@@H](N)C(=O)N[C@@H](CCC(N)=O)C(=O)NCCCCCCN,Stimulation,[30],101%
C[C@@H](N)C(=O)N[C@@H](CCC(N)=O)C(=O)NCCCCCCCl,Stimulation,[1],0%
CC(=O)OCCCCCCNC(=O)[C@@H](CCC(N)=O)NC(=O)[C@H](C)N,Stimulation,[1],0%
CC1OC(OCCCCCCNC(=O)CNC(=O)[C@@H](C)N)C(O)C(O)C1O (stereo partly specified),Stimulation,[20],0%
C[C@@H](N)C(=O)N[C@H]1CCC(=O)NC1=O,Stimulation,[20],0%
CC1OC(OCCCCCCNC(=O)[C@H](CCC(N)=O)NC(=O)[C@H](C)N)C(O)C(O)C1O (stereo partly specified),Concentration,[22],10 pM
same,Stimulation,[23],61%
same,Concentration,[19],10 pM
C[C@@H](N)C(=O)N[C@@H](CCC(N)=O)C(=O)NCCCCCC(=O)O,Stimulation,[20],0%
CC1OC(SCCCCCCNC(=O)[C@H](CCC(N)=O)NC(=O)[C@@H](C)N)C(O)C(O)C1O (stereo partly specified),Stimulation,[31],41%
C[C@H](N)C(=O)N1CCC[C@H]1C(=O)NCCCCCCO,Stimulation,[1],0%
CC1OC(OCCCCCCNC(=O)[C@H](CCCN)NC(=O)[C@@H](C)N)C(O)C(O)C1O (stereo partly specified),Stimulation,[20],0%
CC1OC(OCCCCCCNC(=O)[C@@H](CCC(N)=O)NC(=O)[C@H](C)N)C(O)C(O)C1O (stereo partly specified),Stimulation,[20],0%
CN[C@H](C(=O)NCCCCCCOC1OC(C)C(O)C(O)C1O)c1ccc(C(=O)O)[nH]1 (stereo partly specified),Stimulation,[20],0%
C[C@@H](N)C(=O)N[C@@H](CCC(N)=O)C(=O)NCCCCCCO,Stimulation,[32],101%
CC1OC(OCCCCCCNC(=O)[C@H](CC(N)=O)NC(=O)[C@@H](C)N)C(O)C(O)C1O (stereo partly specified),Stimulation,[20],0%
C[C@H](N)C(=O)N[C@H](CCC(N)=O)C(=O)NCCCCCCO,Stimulation,[31],41%
CC1OC(OCCc2ccc(NC(=O)[C@H](CCC(N)=O)NC(=O)[C@@H](C)N)cc2)C(O)C(O)C1O (stereo partly specified),Stimulation,[20],0%
C[C@@H](N)C(=O)N[C@@H](CCC(N)=O)C(=O)NCCCCCCO[C@H]1O[C@H](CO)[C@H](O)[C@@H](O)[C@H]1O,Stimulation,[32],0%
CC1OC(OCCCCCCNC(=O)[C@H](CCC(=O)O)NC(=O)[C@H](C)N)C(O)C(O)C1O (stereo partly specified),Stimulation,[18],41%
CC(C(=O)OCCCCCn1cnc2c(N(C)C)ncnc21)[C@H](C)CCCN=C(N)N (stereo partly specified),Stimulation,[20],0%

# Reference: ChEMBL document CHEMBL1131621, “Synthesis and activity of dipeptides, linked to targeting ligands, as specific NK cell enhancers” (1998)
